Laboratory results as given in ChEMBL document CHEMBL1157562, “Piperazinyl glutamate pyridines as potent orally bioavailable P2Y12 antagonists for inhibition of platelet aggregation” (J Med Chem, 2010).

Legend:
P2Y purinoceptor 12 = P2Y purinoceptor 12 (Homo sapiens, UniProt Q9H244); assay: Displacement of [33P]ADP from human recombinant P2Y12 receptor expressed in CHO cells; format: cell-based
Procedure, shortened: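 Washed membranes from CHO cells expressing synthetic human P2Y12, incubated 1 h at room temperature with 0.2 nM 33P-MeSADP in 50 mM Tris/100 mM NaCl/1 mM EDTA. Compound was tested as a 7-point 3-fold series in triplicate. Nonspecific binding was defined with 300 nM 2-MeSADP, followed by filtration.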

[1] = Antiplatelet aggregation activity against adenosine diphosphate-induced human platelet rich plasma assessed as inhibition of platelet aggregation by turbidimetric method; format: functional
Procedure, shortened: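 Human PRP, prepared by two-step centrifugation and adjusted to 330 000 platelets/μL with PPP. Compound was preincubated 5 min at 37 °C in 0.5% DMSO, then 20 μM ADP was added. OD626 was read kinetically for 15 min at 37 °C with mixing between reads.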

[2] = Clearance in Sprague-Dawley rat at 2 mg/kg, iv and 5 mg/kg, po; format: ADME, organism-based; conditions: in vivo
Procedure, shortened: (§1)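 Rats received 2 mg/kg iv infusion or 5 mg/kg po, in 50% PEG400/40% PBS/10% ethanol.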

[3] = Volume of distribution at steady state in Sprague-Dawley rat at 2 mg/kg, iv and 5 mg/kg, po; format: ADME, organism-based; conditions: in vivo, read-out: Vdss; procedure, shortened: as §1
[4] = Half life in Sprague-Dawley rat at 2 mg/kg, iv and 5 mg/kg, po; format: ADME, organism-based; conditions: in vivo; procedure, shortened: as §1
in vivo = conditions: Sprague-Dawley, rat, po, 5 mg/kg
[5] = Solubility of the compound; format: physicochemical
[6] = Chemical stability of the compound; format: physicochemical
[7] = Antiplatelet aggregation activity against adenosine diphosphate-induced human platelet rich plasma assessed as inhibition of platelet aggregation by chronolog PRP aggregometry assay; conditions: read-out: IC50(app)
Rattus norvegicus [8] = species on record: Rattus norvegicus; assay: Antithrombotic activity in rat venous thrombus model assessed as inhibition of injury-induced thrombosis; format: functional, organism-based
Procedure, shortened: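 Rats given test compound orally; thrombosis induced by vascular injury with ferric chloride; thrombus formation was scored as the read-out.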

Rattus norvegicus [9] = species on record: Rattus norvegicus; assay: Toxicity in rat assessed as adverse effects; format: organism-based; conditions: in vivo
Canis familiaris = species on record: Canis familiaris; assay: Toxicity in dog assessed as adverse effects; format: organism-based, Canis lupus familiaris; conditions: in vivo
Platelet = assay: Relative potency, ratio of IC50 for drug to IC50 for AZD-6140 for platelet aggregation in human platelet rich plasma; format: functional
Rattus norvegicus [10] = species on record: Rattus norvegicus; conditions: in vivo, po, 5 mg/kg
[11] = Apparent permeability across human Caco-2 cells; format: ADME, cell-based

P2Y purinoceptor 12, sequence (Q9H244 whole entry): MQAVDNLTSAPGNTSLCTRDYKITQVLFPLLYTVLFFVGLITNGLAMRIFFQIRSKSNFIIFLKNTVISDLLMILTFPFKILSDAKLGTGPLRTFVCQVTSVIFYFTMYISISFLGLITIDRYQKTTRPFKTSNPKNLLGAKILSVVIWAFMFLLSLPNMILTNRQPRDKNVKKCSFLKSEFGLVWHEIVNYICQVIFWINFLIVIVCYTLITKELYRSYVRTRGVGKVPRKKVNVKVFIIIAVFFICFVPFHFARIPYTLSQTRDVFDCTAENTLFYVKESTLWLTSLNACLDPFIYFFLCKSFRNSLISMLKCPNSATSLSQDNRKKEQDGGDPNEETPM

Row | Ki (P2Y purinoceptor 12) [µM] | IC50 ([1]; Homo sapiens, Platelet, Plasma) [µM] | clearance [2] [mL/min/kg] | Vd [3] [L/kg] | half-life [4] [min] | bioavailability (in vivo) [%] | IC50 ([1]; platelet) [µM] | solubility [5] | Stability [6] | IC50 [7] [µM] | F (Rattus norvegicus [10]) [%] | Papp [11] [×10⁻⁶ cm/s] | Structure (SMILES) | inhibition (Rattus norvegicus [8]) | Activity (Rattus norvegicus [9]) | Activity (Canis familiaris) | Ratio IC50 (Platelet)
1 | 0.209 | 71 | 98 | 15.5 | 108 | 34 | – | – | – | – | – | – | CCOC(=O)N1CCN(C(=O)[C@H](CCC(=O)O)NC(=O)c2cccc(-c3ccccc3)n2)CC1 | – | – | – | –
2 | – | – | – | – | – | – | 3.9 | Soluble | Stable | 1.8 | – | – | CCCCCOC(=O)N1CCN(C(=O)[C@H](CCC(=O)O)NC(=O)c2cc(N3CCC(COC)CC3)cc(-c3ccccc3)n2)CC1 | Dose-dependent effect | Non-toxic | Non-toxic | –
3 | 0.0094 | 2.4 | 150 | 6.9 | 30 | 1 | – | – | – | – | – | – | CCCCCCOC(=O)N1CCN(C(=O)[C@H](CCC(=O)O)NC(=O)c2cc(OC3CCNCC3)cc(-c3ccccc3)n2)CC1 | – | – | – | 1.8
4 | – | 4.3 | 46 | 2.3 | 36 | – | – | – | – | – | 183 | – | CCCCCOC(=O)N1CCN(C(=O)[C@H](CCC(=O)O)NC(=O)c2cc(OCCOC)cc(-c3ccccc3)n2)CC1 | – | – | – | 3.2
5 | 0.06 | 34 | 109 | 3.9 | 24 | 72 | – | – | – | – | – | – | CCCCOc1cc(C(=O)N[C@@H](CCC(=O)O)C(=O)N2CCN(C(=O)OCC)CC2)nc(-c2ccccc2)c1 | – | – | – | 32
6 | – | 28 | 85 | 3.8 | 30 | 80 | – | – | – | – | – | – | CCCNc1cc(C(=O)N[C@@H](CCC(=O)O)C(=O)N2CCN(C(=O)OCC)CC2)nc(-c2ccccc2)c1 | – | – | – | 28
7 | – | 4.5 | – | – | – | – | – | – | – | – | – | 1.1 | CCCCOC(=O)N1CCN(C(=O)[C@H](CCC(=O)O)NC(=O)c2cc(OCCOC)cc(-c3ccccc3)n2)CC1 | – | – | – | 2.9
8 | 0.14 | 6 | 94 | 13.6 | 12 | 33 | – | – | – | – | – | – | CCOC(=O)N1CCN(C(=O)[C@H](CCC(=O)O)NC(=O)c2cc(OCCOC)cc(-c3ccccc3)n2)CC1 | – | – | – | 8
9 | 0.011 | 10 | 675 | 29 | 30 | 66 | – | – | – | – | – | – | CCCCCOC(=O)N1CCN(C(=O)[C@H](CCC(=O)O)NC(=O)c2cc(O)cc(-c3ccccc3)n2)CC1 | – | – | – | 7.2
10 | 0.0057 | 3.8 | 103 | 3.9 | 24 | 8 | – | – | – | – | – | – | CCCCCOC(=O)N1CCN(C(=O)[C@H](CCC(=O)O)NC(=O)c2cc(NCCO)cc(-c3ccccc3)n2)CC1 | – | – | – | 3.2
